ChEMBL document CHEMBL4813967, “Tackling resistance in chronic myeloid leukemia: Novel cell death modulators with improved efficacy” (Eur J Med Chem, 2021)

Assays:
COS-7 [1] = experiment: Cytotoxicity against African green monkey COS7 cells assessed as cell viability at 10 uM incubated for 72 hrs by MTT assay; conditions: chlorocebus aethiops, cos-7, 72 h
K562 [2] = experiment: Induction of cell sensitization to imatinib in imatinib-resistant human K562 cells assessed as cell death at 5 uM incubated for 72 hrs in presence of 1 uM imatinib by PI staining based flow cytometry (reference value: 19%); format: functional
COS-7 [3] = experiment: Cytotoxicity against African green monkey COS7 cells assessed as cell viability at 10 uM incubated for 72 hrs by MTT assay; format: cell-based; conditions: chlorocebus aethiops, cos-7, 72 h
How it was run: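 COS-7 cells in DMEM with 10% FCS and L-glutamine, no antibiotics or phenol red. Seeded 2×10^3/well in triplicate, grown 24 h, then compound added at 10 µM final and incubated 72 h. Modified MTT (tetrazolium) metabolic-activity readout by absorbance. DMSO control set to 100%; DMSO ≤0.1%. Mean + SD of ≥3 experiments, triplicate determinations.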

[4] = Cytotoxicity against human HS5 cells assessed as cell death at 5 uM incubated for 72 hrs by PI staining based flow cytometry; conditions: hs5, 72 h
How it was run: (§1)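 HS-5 stromal cells in DMEM with 10% FCS, 5% CO2, 37 °C. Seeded 0.5×10^5/well, given compound (5 µM) alone or with imatinib, and incubated 72 h. Cells stained with PI/Triton X-100 for 2 h at 4 °C. Dead cells counted by flow cytometry as sub-G1 nuclei. DMSO vehicle control included.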

K562 [5] = experiment: Induction of cell sensitization to imatinib in imatinib-resistant human K562 cells assessed as cell death at 10 uM incubated for 72 hrs in presence of 1 uM imatinib by PI staining based flow cytometry (reference value: 19%); format: functional
[6] = Cytotoxicity against human HS5 cells assessed as cell death at 5 uM incubated for 72 hrs in presence of imatinib by PI staining based flow cytometry; conditions: hs5, 72 h
How it was run: as §1

[7] = target: T1, Peroxisome proliferator-activated receptor gamma (Homo sapiens, UniProt P37231); experiment: Agonist activity at Gal4-fused human PPARgamma transfected in African green monkey COS7 cells co-transfected with pGal5-TK-pGL3 and pRenilla-CMV assessed as receptor transactivation at 10 uM incubated for 39 hrs by dual luciferase reporter gene assay relative to piaglitazone; format: cell-based; conditions: COS-7, human, read-out: max activation
T1 sequence (P37231 whole entry): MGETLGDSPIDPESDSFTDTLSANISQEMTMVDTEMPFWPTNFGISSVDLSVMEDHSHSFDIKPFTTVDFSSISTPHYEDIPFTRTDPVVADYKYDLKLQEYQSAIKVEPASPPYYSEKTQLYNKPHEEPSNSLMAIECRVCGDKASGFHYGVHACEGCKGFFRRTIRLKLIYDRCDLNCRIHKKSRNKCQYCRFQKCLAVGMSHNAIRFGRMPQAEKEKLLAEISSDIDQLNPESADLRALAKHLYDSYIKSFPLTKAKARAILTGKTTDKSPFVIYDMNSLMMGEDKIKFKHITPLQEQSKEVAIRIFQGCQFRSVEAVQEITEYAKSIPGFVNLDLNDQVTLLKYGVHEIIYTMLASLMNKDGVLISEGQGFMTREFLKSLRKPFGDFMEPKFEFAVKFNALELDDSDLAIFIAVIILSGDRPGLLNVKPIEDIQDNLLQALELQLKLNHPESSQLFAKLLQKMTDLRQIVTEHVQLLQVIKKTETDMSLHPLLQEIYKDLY
How it was run: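 COS-7 cells (10^4/well, triplicates) grown 24 h, then transiently transfected with pGal5-TK-pGL3 (90 ng), pGal4-hPPARγDEF (9 ng) and pRenilla-CMV (3 ng). Compound added 7 h later, incubation 39 h. Cells lysed by freezing at -80 °C overnight plus lysis buffer. Firefly luciferase normalised to Renilla. Activity at 10 µM expressed relative to pioglitazone at 10 µM (100%). Mean ± SD of ≥3 experiments.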

K562 [8] = experiment: Cytotoxicity against imatinib-resistant human K562 cells assessed as cell death at 5 uM incubated for 72 hrs by propidium iodide staining based flow cytometry; conditions: k562, 72 h
How it was run: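 K562-resistant cells, a doxorubicin-resistant K562 subclone (KD225), grown in RPMI 1640 with 10% FCS. Seeded 2×10^5/well and exposed 72 h to compound alone or with 1 µM imatinib. PI/Triton X-100 staining 2 h at 4 °C; flow cytometry scoring sub-G1 nuclei as dead cells. DMSO vehicle (≤0.1%) controls. Mean ± SEM of ≥3 experiments.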

[9] = Modulation of STAT5 expression in imatinib-resistant human K562 cells assessed as STAT5 level at 5 uM measured after 6 hrs by Jess Simple Western immunoassay (reference value: 100%); format: functional
How it was run: (§2)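 K562-resistant (doxorubicin-resistant KD225) cells treated 6 h with compound at 5 µM, alone or with 1 µM imatinib, against a DMSO control. Total protein extracts analysed by capillary Jess Simple Western. STAT5 antibody 10 µg/ml with 0.2 mg/ml lysate; pSTAT5 (Y694/699) antibody 20 µg/ml with 2 mg/ml lysate. GAPDH (0.4 µg/ml) as loading reference; HRP anti-rabbit secondary.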

[10] = target: T2, Signal transducer and activator of transcription 5A (Homo sapiens) (UniProt P42229); experiment: Inhibition of STAT5 phosphorylation at Y694/699 residue in imatinib-resistant human K562 cells assessed as phosphorylated STAT5 level at 5 uM incubated for 6 hrs in presence of imatinib by Jess Simple Western immunoassay (reference value: 100%); format: cell-based; set-up: scale not given: the % may be the effect or the level left
T2 sequence (whole entry): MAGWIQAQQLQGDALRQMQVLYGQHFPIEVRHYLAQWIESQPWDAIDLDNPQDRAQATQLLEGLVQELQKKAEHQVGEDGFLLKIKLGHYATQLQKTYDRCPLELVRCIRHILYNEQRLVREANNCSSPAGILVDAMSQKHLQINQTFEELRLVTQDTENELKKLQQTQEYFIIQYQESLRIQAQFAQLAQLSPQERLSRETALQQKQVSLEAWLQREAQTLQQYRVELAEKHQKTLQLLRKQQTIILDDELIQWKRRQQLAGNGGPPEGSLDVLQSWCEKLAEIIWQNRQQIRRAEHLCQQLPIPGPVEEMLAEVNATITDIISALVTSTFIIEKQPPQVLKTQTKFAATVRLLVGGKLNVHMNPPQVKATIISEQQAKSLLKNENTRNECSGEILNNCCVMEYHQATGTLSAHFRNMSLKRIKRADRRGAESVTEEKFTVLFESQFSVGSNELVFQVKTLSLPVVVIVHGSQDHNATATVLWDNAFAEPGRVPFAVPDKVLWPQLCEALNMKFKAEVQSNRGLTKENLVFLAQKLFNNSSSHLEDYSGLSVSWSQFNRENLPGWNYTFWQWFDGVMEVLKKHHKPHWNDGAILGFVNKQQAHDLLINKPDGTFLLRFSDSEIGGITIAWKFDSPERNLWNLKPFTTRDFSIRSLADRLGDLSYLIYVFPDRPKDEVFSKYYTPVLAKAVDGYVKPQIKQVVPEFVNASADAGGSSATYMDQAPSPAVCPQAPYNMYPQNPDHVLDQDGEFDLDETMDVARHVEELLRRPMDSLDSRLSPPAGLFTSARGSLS

[11] = target: T2, Signal transducer and activator of transcription 5A (Homo sapiens); experiment: Inhibition of STAT5 phosphorylation at Y694/699 residue in imatinib-resistant human K562 cells assessed as phosphorylated STAT5 level at 5 uM incubated for 6 hrs by Jess Simple Western immunoassay (reference value: 100%); format: cell-based; set-up: scale not given: the % may be the effect or the level left
How it was run: as §2

[12] = Modulation of STAT5 expression in imatinib-resistant human K562 cells assessed as STAT5 level at 5 uM measured after 6 hrs in presence of imatinib by Jess Simple Western immunoassay (reference value: 100%); format: functional

Row | SMILES | Activity (COS-7 [1]) | Activity (K562 [2]) [%] | Activity (COS-7 [3]) | Activity [4] | Activity (K562 [5]) [%] | Activity [6] | Emax at 10 µM [7] [%] | Activity (K562 [8]) | Activity [9] [%] | Activity [10] [%] | Activity [11] [%] | Activity [12] [%]
1 | CCCc1nc2c(OC)cccc2n1Cc1ccc(-c2ccccc2C#N)cc1 | Non-Toxic | 50 | Non-Toxic | Non-Toxic | >85 | Non-Toxic | 45.9 | <= 20% |  |  |  | 
2 | CCCc1nc2c(Cl)cccc2n1Cc1ccc(-c2ccccc2C#N)cc1 | Non-Toxic | 50 | Non-Toxic | Non-Toxic | >85 | Non-Toxic | 68.4 | <= 20% | 107 | 12 | 81 | 109
3 | CCCc1nc2c(N)cccc2n1Cc1ccc(-c2ccccc2C(=O)OC)cc1 | Non-Toxic | 26 | Non-Toxic | Non-Toxic |  | Non-Toxic | 0.11 | <= 20% |  |  |  | 
4 | CCCc1nc2ccc(Br)cc2n1Cc1ccc(-c2ccccc2C(=O)OC)cc1 |  |  |  |  | 63 |  |  |  |  |  |  | 
5 | CCCc1nc2c([N+](=O)[O-])cccc2n1Cc1ccc(-c2ccccc2C#N)cc1 | Non-Toxic | 50 | Non-Toxic | Non-Toxic | >85 | Non-Toxic | 37.9 | <= 20% |  |  |  | 
6 | CCCc1nc2c(Cl)cccc2n1Cc1ccc(-c2ccccc2C(=O)OC)cc1 | Non-Toxic | 57 | Non-Toxic | Non-Toxic | >85 | Non-Toxic | 22.2 | <= 20% | 103 | 3 | 87 | 101
7 | CCCc1nc2c(C)cccc2n1Cc1ccc(-c2ccccc2C#N)cc1 | Non-Toxic | 50 | Non-Toxic | Non-Toxic | >85 | Non-Toxic | 32.2 | <= 20% |  |  |  | 
8 | CCCc1nc2c([N+](=O)[O-])cccc2n1Cc1ccc(-c2ccccc2C(=O)OC)cc1 | Non-Toxic | 57 | Non-Toxic | Non-Toxic | >85 | Non-Toxic | 15 | <= 20% |  |  |  | 
9 | CCCc1nc2c(N)cccc2n1Cc1ccc(-c2ccccc2C#N)cc1 | Non-Toxic | 28 | Non-Toxic | Non-Toxic |  | Non-Toxic | 43 | <= 20% |  |  |  | 
10 | CCCc1nc2c(OC)cccc2n1Cc1ccc(-c2ccccc2C(=O)OC)cc1 | Non-Toxic | 57 | Non-Toxic | Non-Toxic | >85 | Non-Toxic | 20.7 | <= 20% |  |  |  | 
11 | CCCc1nc2ccccc2n1Cc1ccc(-c2ccccc2C(=O)OC)cc1 | Non-Toxic | 57 | Non-Toxic | Non-Toxic | >85 | Non-Toxic | 21.6 | <= 20% | 112 | 2 | 104 | 112
12 | CCCc1nc2cc(Br)ccc2n1Cc1ccc(-c2ccccc2C(=O)OC)cc1 |  |  |  |  | 31 |  |  |  |  |  |  | 
13 | CCCc1nc2c(Br)cccc2n1Cc1ccc(-c2ccccc2C#N)cc1 | Non-Toxic | >76 | Non-Toxic | Non-Toxic | >85 | Non-Toxic | 41.1 | <= 20% | 107 | 4 | 90 | 103
14 | CCCc1nc2c(F)cccc2n1Cc1ccc(-c2ccccc2C(=O)OC)cc1 | Non-Toxic | 26 | Non-Toxic | Non-Toxic | >85 | Non-Toxic | 14.7 | <= 20% | 98 | 42 | 102 | 103
15 | CCCc1nc2c(C)cccc2n1Cc1ccc(-c2ccccc2C(=O)OC)cc1 | Non-Toxic | 40 | Non-Toxic | Non-Toxic | >85 | Non-Toxic | 13.8 | <= 20% |  |  |  | 
16 | CCCc1nc2c(F)cccc2n1Cc1ccc(-c2ccccc2C#N)cc1 | Non-Toxic | 50 | Non-Toxic | Non-Toxic | >85 | Non-Toxic | 76 | <= 20% | 105 | 1 | 89 | 96
